“And” between values parts separate entries of the source, which are not always exact repeats. Equal entries are not always repeated. Where two headings read alike, the source gives them in different places.
Experiments:
[1] = test system: carbapenem-resistant Acinetobacter baumannii (CRAB); assay: MIC by microbroth dilution against CRAB; assay type: cell-based; conditions: 24 h incubation
Outline: (§1)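 Broth microdilution per CLSI guidelines in 96-well plates. Incubated 37 °C for 24 h, then read on a microplate reader.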

[2] = test system: carbapenem-resistant Klebsiella pneumonia (BAA-1705); assay: MIC by microbroth dilution against CRKP; assay type: cell-based; conditions: 24 h incubation
Outline: as §1

TrxR in CRAB = TrxR in CRAB (Acinetobacter baumannii, UniProt A0A0G4QN87); assay: Cellular TrxR activity assay; assay type: cell-based; conditions: read-out: IC50 inhibition of TrxR activity in CRAB; 2 h treatment of bacteria
TrxR in CRAB, sequence (A0A0G4QN87 1-315): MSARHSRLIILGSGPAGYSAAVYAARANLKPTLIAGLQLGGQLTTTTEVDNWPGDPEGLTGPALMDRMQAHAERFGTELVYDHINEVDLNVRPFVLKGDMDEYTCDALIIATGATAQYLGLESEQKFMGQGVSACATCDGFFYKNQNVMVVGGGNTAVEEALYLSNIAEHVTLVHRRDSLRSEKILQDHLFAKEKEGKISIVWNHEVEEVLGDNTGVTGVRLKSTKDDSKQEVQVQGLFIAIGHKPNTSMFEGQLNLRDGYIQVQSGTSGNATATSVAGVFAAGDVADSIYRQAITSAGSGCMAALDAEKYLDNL
Outline: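 Cultures at OD600 0.4–0.6 exposed to 0, 0.5, 1, 2, 5, 10, 20 μM for 2 h. Pellets washed three times in PBS and normalised to OD600 0.7 ± 0.02. TrxR assayed with a kit: NADPH-driven DTNB reduction, 2-vinylpyridine added to block GSH, activity from the rate of TNB increase at 412 nm on a plate reader.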

[3] = test system: carbapenem-resistant Escherichia coli (BAA-2140); assay: MIC by microbroth dilution against CREco; assay type: cell-based; conditions: 24 h incubation
Outline: as §1

CRAB-induced peritonitis = assay: Murine peritonitis infection model; assay type: in vivo, BALB/c mice
Outline: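 Male (n = 8/group) and female (n = 12/group) BALB/c mice, 18–22 g, infected i.p. with 200 μL CRAB (1 × 10^9 cfu/mL). Single i.p. dose of 5 mg/kg given 1 h post-infection; PBS as control. Survival followed for 72 h. Experiment repeated three times.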

[4] = test system: vancomycin-intermediate Staphylococcus aureus (ATCC 700699); assay: MIC by microbroth dilution against VISA; assay type: cell-based; conditions: 24 h incubation
Outline: as §1

TrxB expression in CRAB = assay: TrxB expression by qPCR; assay type: cell-based, Acinetobacter baumannii; conditions: 2 h
Outline: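 Bacteria at initial OD600 0.4–0.5 exposed to compound and shaken 2 h at 37 °C. Total RNA extracted with a kit (lysis buffer, chloroform). TrxB mRNA measured by qPCR with 16S as internal control, 2^−ΔΔCt method, in triplicate.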

CRAB = assay: Checkerboard microdilution assay, antibiotic with gold complexes; assay type: cell-based, Acinetobacter baumannii; conditions: for FIC index / MIC of antibiotic: CRAB; for MIC: Acinetobacter baumannii; for MIC of antibiotic: antibiotic alone
Outline: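 Checkerboard in 96-well plates. Inoculum diluted per the CLSI broth microdilution method. Gold complex 0–20 μM crossed with antibiotic 0–240 μM. Growth inhibition read as OD600 on a plate reader.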

[5] = test system: carbapenem-resistant Pseudomonas aeruginosa (BAA-2108); assay: MIC by microbroth dilution against CRPA; assay type: cell-based; conditions: 24 h incubation
Outline: as §1

purified rat liver TrxR = target: T1, purified rat liver TrxR (Rattus norvegicus, UniProt O89049); conditions: read-out: IC50 purified TrxR activity; previous report ref 38; cited from earlier work
T1 sequence (O89049 1-499): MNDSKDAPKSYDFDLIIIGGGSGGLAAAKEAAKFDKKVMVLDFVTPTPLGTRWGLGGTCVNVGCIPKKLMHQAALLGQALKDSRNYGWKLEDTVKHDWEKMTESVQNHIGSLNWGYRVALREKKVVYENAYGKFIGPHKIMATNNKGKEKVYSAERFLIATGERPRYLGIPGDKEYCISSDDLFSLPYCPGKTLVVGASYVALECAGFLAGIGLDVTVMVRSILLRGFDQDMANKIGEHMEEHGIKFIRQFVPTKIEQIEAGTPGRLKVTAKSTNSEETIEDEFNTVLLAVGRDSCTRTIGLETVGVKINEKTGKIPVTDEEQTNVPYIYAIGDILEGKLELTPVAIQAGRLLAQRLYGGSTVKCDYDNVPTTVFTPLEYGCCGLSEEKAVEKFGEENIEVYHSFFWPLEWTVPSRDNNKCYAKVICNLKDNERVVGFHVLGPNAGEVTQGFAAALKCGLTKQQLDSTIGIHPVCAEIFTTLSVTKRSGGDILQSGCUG

For `CC(=O)OC[C@H]1O[C@@H]([S-])[C@H](OC(C)=O)[C@@H](OC(C)=O)[C@@H]1OC(C)=O.CCP(CC)CC.[Au+]` [Auranofin], the “MIC CRAB” value [1] was 20 μM and 13.56 μg/mL, the “MIC CRKP” value [2] was 40 μM and 27.12 μg/mL and the IC50 (TrxR in CRAB) was 6.31 µM. For the same molecule, the “MIC CREco” value [3] was 40 μM and 27.12 μg/mL, the “mice surviving to 34 h” value (CRAB-induced peritonitis; female BALB/c, n = 12, i.p. 5 mg/kg 1 h after infection) was “seven of the twelve mice” and the “mice surviving to 24 h” value (CRAB-induced peritonitis; male BALB/c, n = 8, single i.p. 5 mg/kg 1 h after infection) was “four of the eight mice”. For the same molecule, the “MIC VISA” value [4] was 0.34 μg/mL and 0.5 μM, the “expression of TrxB (mRNA)” value (TrxB expression in CRAB) was “no effect” and the FIC index (CRAB; gold complex in combination with cefotaxime) was 0.625. The FIC index (CRAB; gold complex in combination with imipenem) was 0.75, the “MIC CRPA” value [5] was 40 μM and 27.12 μg/mL and the IC50 (purified rat liver TrxR) was 0.0826 µM.
`CO/N=C(\C(=O)N[C@@H]1C(=O)N2C(C(=O)O)=C(COC(C)=O)CS[C@H]12)c1csc(N)n1` [Cefotaxime] showed an MIC (CRAB; read-out: MIC of cefotaxime in the presence of H7) of 30 µM, an MIC (CRAB; read-out: MIC of cefotaxime in the presence of H8) of 30 µM and an MIC of antibiotic (CRAB) of 240 µM.
`C[C@@H](O)[C@H]1C(=O)N2C(C(=O)O)=C(SCCN=CN)C[C@H]12` [Imipenem] showed an MIC of antibiotic (CRAB) of 240 µM.
